What all share (type): functional
For one test, the system named is Trichophyton rubrum. Kind of test: Antifungal activity against Trichophyton rubrum CCC 113 after 48 hrs by broth microdilution technique. The note with it: CCC 113, 48 h. (Dilution methods test growth across graded concentrations, often in twofold steps.)
In test [1] the test system is Candida albicans. Description: Antifungal activity against Candida albicans ATCC 10231 after 48 hrs by broth microdilution technique. The note with it: ATCC 10231, 48 h. In outline:
(§1)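 Yeasts were tested by CLSI broth microdilution in RPMI-1640 buffered to pH 7.0 with MOPS, with compound from 250 down to 0.98 in DMSO stocks. Trays were held at 30 °C in a moist, dark chamber. MIC100, the lowest concentration giving total visual inhibition against the growth control, was read by eye at 48 h.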

In a further test the test system is Nannizzia gypsea. Description: Antifungal activity against Microsporum gypseum CCC 115 after 48 hrs by broth microdilution technique. The note with it: CCC 115, 48 h. In outline: (§2)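 Moulds and dermatophytes were run by CLSI broth microdilution in MOPS-buffered RPMI-1640 at pH 7.0. Aspergillus was incubated at 30 °C and dermatophytes at 28–30 °C, in a moist, dark chamber. MIC100, the lowest concentration with no visible growth, was read visually at a time set by growth of the control fungus.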

The test system of test [2] is Cryptococcus neoformans. Description: Antifungal activity against Cryptococcus neoformans ATCC 32264 after 48 hrs by broth microdilution technique. The note with it: ATCC 32264, 48 h. In outline:
as §1

Another test has as its system Aspergillus fumigatus. Kind of test: Antifungal activity against Aspergillus fumigatus ATCC 26934 after 48 hrs by broth microdilution technique. The note with it: ATCC 26934, 48 h. In outline: as §2
The next test deals with Aspergillus niger. Description: Antifungal activity against Aspergillus niger ATCC 9029 after 48 hrs by broth microdilution technique. The note with it: ATCC 9029, 48 h. In outline:
as §2

In test [3] the test system is Trichophyton mentagrophytes. Description: Antifungal activity against Trichophyton mentagrophytes ATCC 9972 after 48 hrs by broth microdilution technique. The note with it: ATCC 9972, 48 h. In outline:
as §2

The test system of a further test is Saccharomyces cerevisiae. Kind of test: Antifungal activity against Saccharomyces cerevisiae ATCC 9763 after 48 hrs by broth microdilution technique. The note with it: ATCC 9763, 48 h. In outline: as §1
A further test deals with Aspergillus flavus. Kind of test: Antifungal activity against Aspergillus flavus ATCC 9170 after 48 hrs by broth microdilution technique. The note with it: ATCC 9170, 48 h. In outline: as §2
Test [4] relates to Cryptococcus neoformans. Description: Antifungal activity against Cryptococcus neoformans IM 983036 after 48 hrs by broth microdilution technique. The note with it: IM 983036, 48 h. In outline:
(§3)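 C. neoformans was tested by 96-well RPMI-1640 microdilution, with DMSO-matched growth and sterility control wells. Plates were incubated 48 h at 30 °C in a moist, dark chamber and read at OD405. % inhibition = 100 − (CTW − SCW)/(GCW − SCW), in duplicate. For the clinical isolates, MIC80 and MIC50 are the lowest concentrations giving 80% and 50% inhibition.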

The subject of the next test is Nakaseomyces glabratus. Description: Antifungal activity against Candida glabrata CCC 115 after 48 hrs by broth microdilution technique. The note with it: CCC 115, 48 h.
The subject of test [5] is Candida albicans. Kind of test: Antifungal activity against Candida albicans CCC 126 after 48 hrs by broth microdilution technique. The note with it: CCC 126, 48 h.
A further test relates to Candida parapsilosis. Description: Antifungal activity against Candida parapsilosis CCC 124 after 48 hrs by broth microdilution technique. The note with it: Lodderomyces parapsilosis, CCC 124, 48 h.
Test [6] relates to Candida albicans. Description: Antifungal activity against Candida albicans CCC 130 after 48 hrs by broth microdilution technique. The note with it: CCC 130, 48 h.
Test [7] relates to Cryptococcus neoformans. Description: Antifungal activity against Cryptococcus neoformans IM 972751 after 48 hrs by broth microdilution technique. The note with it: IM 972751, 48 h. In outline:
as §3

Test [8] relates to Cryptococcus neoformans. Kind of test: Antifungal activity against Cryptococcus neoformans IM 972724 after 48 hrs by broth microdilution technique. The note with it: IM 972724, 48 h. In outline: as §3
For test [9], the system named is Candida albicans. Description: Antifungal activity against Candida albicans CCC 128 after 48 hrs by broth microdilution technique. The note with it: CCC 128, 48 h.
The test system of another test is Candida tropicalis. Kind of test: Antifungal activity against Candida tropicalis CCC 131 after 48 hrs by broth microdilution technique. The note with it: CCC 131, 48 h.
The test system of test [10] is Candida albicans. Kind of test: Antifungal activity against Candida albicans CCC 125 after 48 hrs by broth microdilution technique. The note with it: CCC 125, 48 h.
The next test concerns Pichia kudriavzevii. Kind of test: Antifungal activity against Candida krusei CCC 117 after 48 hrs by broth microdilution technique. The note with it: CCC 117, 48 h.
Test [11] concerns Cryptococcus neoformans. Description: Antifungal activity against Cryptococcus neoformans IM 983040 after 48 hrs by broth microdilution technique. The note with it: IM 983040, 48 h. In outline: as §3
The subject of test [12] is Candida albicans. Description: Antifungal activity against Candida albicans CCC 129 after 48 hrs by broth microdilution technique. The note with it: CCC 129, 48 h.
The subject of test [13] is Cryptococcus neoformans. Kind of test: Antifungal activity against Cryptococcus neoformans IM 042074 after 48 hrs by broth microdilution technique. The note with it: IM 042074, 48 h. In outline:
as §3

Test [14] concerns Cryptococcus neoformans. Kind of test: Antifungal activity against Cryptococcus neoformans IM 00319 after 48 hrs by broth microdilution technique. The note with it: IM 00319, 48 h. In outline:
as §3

For test [15], the system named is Candida albicans. Kind of test: Antifungal activity against Candida albicans CCC 127 after 48 hrs by broth microdilution technique. The note with it: CCC 127, 48 h.

This is an account of results in ChEMBL document CHEMBL2157922, “Synthesis and antifungal activity of diverse C-2 pyridinyl and pyridinylvinyl substituted quinolines” (2012).

Converted amounts (≈) assume the structure as drawn.

Broadly, the MFC is the lowest tested concentration that kills the fungus rather than only halting it. High values mean weaker fungicidal potency, low ones greater fungicidal potency. As a reminder, the MIC is the lowest concentration that inhibits growth of the organism. Lower therefore signals greater potency. Usually MIC80 stands for an inhibitory concentration at the 80% level, which refers to growth in some studies and to a panel of isolates in others.

Consider `Clc1cccc2ccc(-c3ccncc3)nc12`, for which the MFC in the test with Trichophyton rubrum is 62 µg/mL (≈ 258 µM); in the test with Nannizzia gypsea, 62 µg/mL (≈ 258 µM); with Cryptococcus neoformans [2] it was 250 µg/mL (≈ 1040 µM); in test [3], 125 µg/mL (≈ 519 µM). Besides, the minimum inhibitory concentration (MIC) against Trichophyton rubrum is 31 µg/mL (≈ 129 µM); against Candida albicans [1] it was more than 250 µg/mL; in the test with Nannizzia gypsea, 31 µg/mL (≈ 129 µM); with Cryptococcus neoformans [2] it was 125 µg/mL (≈ 519 µM); in the test with Aspergillus fumigatus it was more than 250 µg/mL; in the test on Aspergillus niger, more than 250 µg/mL. For the same molecule, the figures for the MIC (in test [3]; in the test with Saccharomyces cerevisiae; with Aspergillus flavus) were 62 µg/mL (≈ 258 µM), more than 250 µg/mL and more than 250 µg/mL, respectively.

In the case of `Clc1ccc2nc(/C=C/c3cccnc3)ccc2c1`, the MFC (against Trichophyton rubrum; against Nannizzia gypsea; in the test on Aspergillus fumigatus; in test [3]; with Aspergillus flavus) was more than 250 µg/mL in each case. Also, the MIC against Trichophyton rubrum was 250 µg/mL (≈ 937 µM); in the test on Candida albicans [1] it was more than 250 µg/mL; in the test with Nannizzia gypsea, 250 µg/mL (≈ 937 µM); against Cryptococcus neoformans [2], more than 250 µg/mL; in the test with Aspergillus fumigatus, 250 µg/mL (≈ 937 µM); with Aspergillus niger, more than 250 µg/mL. Further, the figures for the MIC (in test [3]; against Saccharomyces cerevisiae; in the test on Aspergillus flavus) were 250 µg/mL (≈ 937 µM), more than 250 µg/mL and 250 µg/mL (≈ 937 µM), respectively.

Turning to `C[C@@H]1[C@H](O)[C@@H](C)/C=C/C=C/C=C/C=C/C=C/C=C/C=C/[C@H](O[C@@H]2O[C@H](C)[C@@H](O)[C@H](N)[C@@H]2O)C[C@@H]2O[C@](O)(C[C@@H](O)C[C@@H](O)[C@H](O)CC[C@@H](O)C[C@@H](O)CC(=O)O[C@H]1C)C[C@H](O)[C@H]2C(=O)O` [AMPHOTERICIN B], the MIC80 against Cryptococcus neoformans [4] came out at 0.13 µg/mL (≈ 0.141 µM); against Nakaseomyces glabratus, 0.39 µg/mL (≈ 0.422 µM); with Candida albicans [5], 1.56 µg/mL (≈ 1.69 µM); against Candida albicans [1], 1 µg/mL (≈ 1.08 µM); against Candida parapsilosis it was 0.78 µg/mL (≈ 0.844 µM); against Candida albicans [6], 0.5 µg/mL (≈ 0.541 µM). The MIC80 against Cryptococcus neoformans [7] stood at 0.25 µg/mL (≈ 0.271 µM); in the test on Cryptococcus neoformans [8] it was 0.06 µg/mL (≈ 0.0649 µM); in the test on Candida albicans [9] it was 1.56 µg/mL (≈ 1.69 µM); with Candida tropicalis, 0.5 µg/mL (≈ 0.541 µM); against Cryptococcus neoformans [2], 0.25 µg/mL (≈ 0.271 µM); with Candida albicans [10] it was 0.78 µg/mL (≈ 0.844 µM). Also, the MIC80 was 0.39 µg/mL (≈ 0.422 µM) with Pichia kudriavzevii; 0.13 µg/mL (≈ 0.141 µM) against Cryptococcus neoformans [11]; 0.78 µg/mL (≈ 0.844 µM) against Candida albicans [12]; 0.25 µg/mL (≈ 0.271 µM) against Cryptococcus neoformans [13]; 0.25 µg/mL (≈ 0.271 µM) with Cryptococcus neoformans [14]; 0.78 µg/mL (≈ 0.844 µM) with Candida albicans [15]. Also, the MIC in the test with Trichophyton rubrum came out at 0.06 µg/mL (≈ 0.0649 µM); in the test on Candida albicans [1], 0.98 µg/mL (≈ 1.06 µM); against Nannizzia gypsea it was 0.12 µg/mL (≈ 0.13 µM); with Cryptococcus neoformans [2], 0.25 µg/mL (≈ 0.271 µM); against Aspergillus fumigatus it was 0.49 µg/mL (≈ 0.53 µM); against Aspergillus niger, 0.49 µg/mL (≈ 0.53 µM). The MIC in [3] stood at 0.06 µg/mL (≈ 0.0649 µM); against Saccharomyces cerevisiae, 0.49 µg/mL (≈ 0.53 µM); against Aspergillus flavus, 0.49 µg/mL (≈ 0.53 µM).

With `CC(=O)N1CCN(c2ccc(OCC3COC(Cn4ccnc4)(c4ccc(Cl)cc4Cl)O3)cc2)CC1` (configuration not stated) [KETOCONAZOLE], the MIC in the test with Trichophyton rubrum worked out at 0.03 µg/mL (≈ 0.0565 µM); against Candida albicans [1], 0.49 µg/mL (≈ 0.922 µM); in the test with Nannizzia gypsea, 0.06 µg/mL (≈ 0.113 µM); in the test on Cryptococcus neoformans [2], 0.25 µg/mL (≈ 0.47 µM); against Aspergillus fumigatus, 0.49 µg/mL (≈ 0.922 µM); against Aspergillus niger it was 0.25 µg/mL (≈ 0.47 µM). Further, the MIC in [3] came to 0.03 µg/mL (≈ 0.0565 µM); with Saccharomyces cerevisiae, 0.49 µg/mL (≈ 0.922 µM); against Aspergillus flavus, 0.12 µg/mL (≈ 0.226 µM).

As for `CN(C/C=C/C#CC(C)(C)C)Cc1cccc2ccccc12` [TERBINAFINE], the MIC in the test on Trichophyton rubrum was 0.01 µg/mL (≈ 0.0343 µM); against Candida albicans [1] it was 1.95 µg/mL (≈ 6.69 µM); in the test with Nannizzia gypsea, 0.04 µg/mL (≈ 0.137 µM); with Cryptococcus neoformans [2] it was 0.49 µg/mL (≈ 1.68 µM); against Aspergillus fumigatus, 0.98 µg/mL (≈ 3.36 µM); in the test on Aspergillus niger it was 1.96 µg/mL (≈ 6.73 µM). Also, the MIC worked out at 0.03 µg/mL (≈ 0.103 µM) in test [3], 3.9 µg/mL (≈ 13.4 µM) in the test on Saccharomyces cerevisiae and 0.98 µg/mL (≈ 3.36 µM) against Aspergillus flavus.
